In brackets after ≈: the same amount, converted by molar mass. Activity calls are given as the source filed them. No cut-off for these calls is given here.
What was measured:
Bacillus subtilis [1] = assay: Antibacterial activity against Bacillus subtilis 168 after 18 hrs by broth microdilution method; assay type: functional; settings: subsp. subtilis str. 168, 18 h
Staphylococcus aureus [2] = assay: Antibacterial activity against Staphylococcus aureus ATCC 29213 after 18 hrs by broth microdilution method; assay type: functional; settings: ATCC 29213, 18 h
Staphylococcus aureus [3] = assay: Antibacterial activity against Staphylococcus aureus ATCC 29247 after 18 hrs by broth microdilution method; assay type: functional; settings: ATCC 29247, 18 h
Staphylococcus aureus [4] = assay: Antibacterial activity against methicillin-resistant Staphylococcus aureus ATCC 33591 after 18 hrs by broth microdilution method; assay type: functional; settings: ATCC 33591, 18 h
Staphylococcus aureus [5] = assay: Antibacterial activity against methicillin-resistant Staphylococcus aureus ATCC 33592 after 18 hrs by broth microdilution method; assay type: functional; settings: ATCC 33592, 18 h
Staphylococcus aureus [6] = assay: Antibacterial activity against methicillin-resistant Staphylococcus aureus ATCC 43300 after 18 hrs by broth microdilution method; assay type: functional; settings: ATCC 43300, 18 h
Staphylococcus aureus [7] = assay: Antibacterial activity against methicillin-resistant Staphylococcus aureus ATCC BAA-41 after 18 hrs by broth microdilution method; assay type: functional; settings: ATCC BAA-41, 18 h
Staphylococcus aureus [8] = assay: Antibacterial activity against methicillin-resistant Staphylococcus aureus ATCC BAA-1717 after 18 hrs by broth microdilution method; assay type: functional; settings: ATCC BAA-1717, 18 h
Staphylococcus aureus [9] = assay: Antibacterial activity against methicillin-resistant Staphylococcus aureus ATCC BAA-1720 after 18 hrs by broth microdilution method; assay type: functional; settings: ATCC BAA-1720, 18 h
Staphylococcus aureus [10] = assay: Antibacterial activity against methicillin-resistant Staphylococcus aureus ATCC BAA-1747 after 18 hrs by broth microdilution method; assay type: functional; settings: ATCC BAA-1747, 18 h
Staphylococcus aureus [11] = assay: Antibacterial activity against methicillin-resistant Staphylococcus aureus USA300 417 after 18 hrs by broth microdilution method; assay type: functional; settings: USA300 417, 18 h
Staphylococcus aureus [12] = assay: Antibacterial activity against methicillin-resistant Staphylococcus aureus USA300 2690 after 18 hrs by broth microdilution method; assay type: functional; settings: USA300 2690, 18 h
[13] = test system: Staphylococcus epidermidis; assay: Antibacterial activity against Staphylococcus epidermidis ATCC 12228 after 18 hrs by broth microdilution method; assay type: functional; settings: ATCC 12228, 18 h
Enterococcus faecalis = assay: Antibacterial activity against Enterococcus faecalis ATCC 29212 after 18 hrs by broth microdilution method; assay type: functional; settings: ATCC 29212, 18 h
Enterococcus faecium [14] = assay: Antibacterial activity against Enterococcus faecium ATCC 49624 after 18 hrs by broth microdilution method; assay type: functional; settings: ATCC 49624, 18 h
Enterococcus faecium [15] = assay: Antibacterial activity against vancomycin-resistant Enterococcus faecium ATCC 700221 after 18 hrs by broth microdilution method; assay type: functional; settings: ATCC 700221, 18 h
Escherichia coli = assay: Antibacterial activity against Escherichia coli ATCC 25922 after 18 hrs by broth microdilution method; assay type: functional; settings: ATCC 25922, 18 h
Pseudomonas aeruginosa = assay: Antibacterial activity against Pseudomonas aeruginosa ATCC BAA-2108 after 18 hrs by broth microdilution method; assay type: functional; settings: ATCC BAA-2108, 18 h
Klebsiella pneumoniae = assay: Antibacterial activity against Klebsiella pneumoniae ATCC BAA-1144 after 18 hrs by broth microdilution method; assay type: functional; settings: ATCC BAA-1144, 18 h
[16] = target: T1, Cell division protein FtsZ (Staphylococcus aureus) (UniProt P0A031); assay: Induction of recombinant Staphylococcus aureus FtsZ polymerization at 10 ug/ml by 90degree light scattering-based fluorescence spectrometric analysis
T1 sequence (whole entry): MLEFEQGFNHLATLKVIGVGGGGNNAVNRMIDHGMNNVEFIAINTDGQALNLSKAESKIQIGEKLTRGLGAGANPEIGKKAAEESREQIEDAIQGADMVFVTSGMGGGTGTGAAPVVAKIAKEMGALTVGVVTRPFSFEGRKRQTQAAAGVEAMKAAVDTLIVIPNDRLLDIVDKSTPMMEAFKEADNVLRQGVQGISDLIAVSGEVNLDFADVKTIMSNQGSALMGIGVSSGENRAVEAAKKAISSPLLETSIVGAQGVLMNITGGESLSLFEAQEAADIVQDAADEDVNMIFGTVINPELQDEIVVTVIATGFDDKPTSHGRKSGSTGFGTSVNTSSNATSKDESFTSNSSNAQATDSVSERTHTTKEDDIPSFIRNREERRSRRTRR
Outline: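 Recombinant S. aureus FtsZ cloned, overexpressed and purified. Polymerization followed over time by 90° light scattering in a thermostatically controlled fluorescence spectrometer, read as absorbance at 600 nm. Profiles recorded with and without compound. Methicillin served as the non-FtsZ-targeting control antibiotic.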

Staphylococcus aureus [17] = assay: Bactericidal activity against Staphylococcus aureus ATCC 29213 assessed as reduction in bacterial load at MIC to 4 times MIC after 24 hrs relative to control; assay type: functional
Outline: (§1)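 Time-kill assay: a growing culture (S. aureus ATCC 29213 or B. subtilis 168) was exposed at time zero to 1×, 2× and 4× the MIC. Viable cell numbers were followed over 24 h, and the log reduction in viable count was recorded.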

Bacillus subtilis [18] = assay: Bactericidal activity against Bacillus subtilis 168 assessed as reduction in bacterial load at MIC to 4 times MIC after 24 hrs relative to control; assay type: functional, subsp. subtilis str. 168; outline: as §1
[19] = target: T1, Cell division protein FtsZ (Staphylococcus aureus); assay: Induction of recombinant Staphylococcus aureus FtsZ polymerization by 90degree light scattering-based fluorescence spectrometric analysis
Outline: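 S. aureus FtsZ was cloned, overexpressed and purified. Polymerization was followed over time by 90° light scattering in a thermostatically controlled fluorescence spectrometer, […] change at 600 nm. Compound was tested at 2 to 8 μg mL–1 against a no-compound profile. Methicillin served as the non-FtsZ-targeting control antibiotic.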

[20] = target: T1, Cell division protein FtsZ (Staphylococcus aureus); assay: Induction of recombinant Staphylococcus aureus FtsZ polymerization assessed as increase in size of polymers at 4 ug/ml preincubated for 10 mins followed by GTP addition and measured after 15 mins by transmission electron microscopic method
[21] = target: T1, Cell division protein FtsZ (Staphylococcus aureus); assay: Induction of recombinant Staphylococcus aureus FtsZ polymerization assessed as increase in bundling of protein protofilaments at 4 ug/ml preincubated for 10 mins followed by GTP addition and measured after 15 mins by transmission electron microscopic method
[22] = target: T1, Cell division protein FtsZ (Staphylococcus aureus); assay: Inhibition of recombinant Staphylococcus aureus FtsZ GTPase activity preincubated for 10 mins followed by GTP addition and measured after 30 mins
Bacteria = assay: Induction of bacterial GFP-fused FtsZ polymerization expressed in Bacillus subtilis 168 assessed as misformation of Z-ring at 2 ug/ml after 4 hrs by fluorescence microscopic method
Outline: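 B. subtilis 168 carrying a GFP–FtsZ construct was treated with compound or with DMSO as control. Z-ring formation was then examined by fluorescence microscopy.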

[23] = target: T2, Cell division protein FtsZ (Bacillus subtilis (strain 168)) (UniProt P17865); assay: Inhibition of cell division function of FtsZ in Bacillus subtilis 168 assessed as increase in cell length at 2 ug/ml after 5 hrs by phase contrast light microscopic method; settings: Bacillus subtilis subsp. subtilis str. 168
T2 sequence (whole entry): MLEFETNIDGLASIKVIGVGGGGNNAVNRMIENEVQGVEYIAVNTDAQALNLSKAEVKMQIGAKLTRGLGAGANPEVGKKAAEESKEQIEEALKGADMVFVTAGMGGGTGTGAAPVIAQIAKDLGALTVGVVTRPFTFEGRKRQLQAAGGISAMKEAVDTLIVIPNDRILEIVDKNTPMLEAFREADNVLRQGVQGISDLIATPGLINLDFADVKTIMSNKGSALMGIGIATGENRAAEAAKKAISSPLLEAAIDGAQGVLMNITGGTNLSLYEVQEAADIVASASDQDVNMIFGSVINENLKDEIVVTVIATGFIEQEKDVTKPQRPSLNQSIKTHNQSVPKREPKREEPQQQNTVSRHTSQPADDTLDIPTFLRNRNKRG
Outline: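 B. subtilis 168 cells were grown with or without 2 μg mL–1 compound. Cell morphology, including filamentation, was then examined by microscopy.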

| SMILES | MIC90 (Bacillus subtilis [1]) [µg/mL] | MIC90 (Staphylococcus aureus [2]) [µg/mL] | MIC90 (Staphylococcus aureus [3]) [µg/mL] | MIC90 (Staphylococcus aureus [4]) [µg/mL] | MIC90 (Staphylococcus aureus [5]) [µg/mL] | MIC90 (Staphylococcus aureus [6]) [µg/mL] | MIC90 (Staphylococcus aureus [7]) [µg/mL] | MIC90 (Staphylococcus aureus [8]) [µg/mL] | MIC90 (Staphylococcus aureus [9]) [µg/mL] | MIC90 (Staphylococcus aureus [10]) [µg/mL] | MIC90 (Staphylococcus aureus [11]) [µg/mL] | MIC90 (Staphylococcus aureus [12]) [µg/mL] | MIC90 [13] [µg/mL] | MIC90 (Enterococcus faecalis) [µg/mL] | MIC90 (Enterococcus faecium [14]) [µg/mL] | MIC90 (Enterococcus faecium [15]) [µg/mL] | MIC90 (Escherichia coli) [µg/mL] | MIC90 (Pseudomonas aeruginosa) [µg/mL] | MIC90 (Klebsiella pneumoniae) [µg/mL] | also measured |
| --- | --- | --- | --- | --- | --- | --- | --- | --- | --- | --- | --- | --- | --- | --- | --- | --- | --- | --- | --- | --- |
| COc1cccc(OC)c1C(=O)N[C@@H]1C(=O)N2[C@@H]1SC(C)(C)[C@@H]2C(=O)O [METHICILLIN] | < 1 | < 1 | 6 (≈ 15.8 µM) | 1020 (≈ 2690 µM) | 512 (≈ 1350 µM) | 512 (≈ 1350 µM) | 1020 (≈ 2690 µM) | 512 (≈ 1350 µM) | 1020 (≈ 2690 µM) | 256 (≈ 673 µM) | 512 (≈ 1350 µM) | 256 (≈ 673 µM) | 0.75 (≈ 1.97 µM) | 0.75 (≈ 1.97 µM) | 1.5 (≈ 3.94 µM) | 1.5 (≈ 3.94 µM) | 3 (≈ 7.89 µM) | > 256 | > 256 | Activity [16]: inactive |
| O=C(O)C(=O)c1cn(Cc2ccccc2)c2ccc(-c3ccc(OC(F)(F)F)cc3)cc12 [TIPLASININ] | 2 (≈ 4.55 µM) | 2 (≈ 4.55 µM) | 2 (≈ 4.55 µM) | 4 (≈ 9.1 µM) | 4 (≈ 9.1 µM) | 4 (≈ 9.1 µM) | 4 (≈ 9.1 µM) | 4 (≈ 9.1 µM) | 4 (≈ 9.1 µM) | 4 (≈ 9.1 µM) | 2 (≈ 4.55 µM) | 2 (≈ 4.55 µM) | 2 (≈ 4.55 µM) | 4 (≈ 9.1 µM) | 4 (≈ 9.1 µM) | 4 (≈ 9.1 µM) | > 48 | > 48 | > 48 | Activity (Staphylococcus aureus [17]): >3 deltalog10CFU/ml; Activity (Bacillus subtilis [18]): >3 deltalog10CFU/ml; Activity [19]: Dose-dependent effect; Activity [20]: Active; Activity [21]: Active; inhibition [22]: Dose-dependent effect; Activity (Bacteria): Active; inhibition [23]: Active |
| CN[C@H](CC(C)C)C(=O)N[C@H]1C(=O)N[C@@H](CC(N)=O)C(=O)N[C@H]2C(=O)N[C@H]3C(=O)N[C@H](C(=O)N[C@H](C(=O)O)c4cc(O)cc(O)c4-c4cc3ccc4O)[C@H](O)c3ccc(c(Cl)c3)Oc3cc2cc(c3O[C@@H]2O[C@H](CO)[C@@H](O)[C@H](O)[C@H]2O[C@H]2C[C@](C)(N)[C@H](O)[C@H](C)O2)Oc2ccc(cc2Cl)[C@H]1O [VANCOMYCIN] |  |  |  |  |  |  |  |  |  |  |  |  |  |  |  | > 96 |  |  |  |  |

Source: ChEMBL document CHEMBL4261566, “New application of tiplaxtinin as an effective FtsZ-targeting chemotype for an antimicrobial study” (2017)
